# Source: ChEMBL document CHEMBL4020842, “Discovery of N1-(4-((7-Cyclopentyl-6-(dimethylcarbamoyl)-7 H-pyrrolo[2,3- d]pyrimidin-2-yl)amino)phenyl)- N8-hydroxyoctanediamide as a Novel Inhibitor Targeting Cyclin-dependent Kinase 4/9 (CDK4/9) and Histone Deacetlyase1 (HDAC1) against Malignant Cancer” (J Med Chem, 2018)
# Calls of active or inactive are those of the source. The rule behind the calls is not given here.
# Legend:
# [1] = system: Mus musculus; experiment: Downregulation of Bcl2 level in tumor of Balb/c mouse implanted with mouse Fluc-labeled 4T1 cells at 90 to 130 mg/kg, […] daily for 18 days by immunohistochemical analysis; assay type: functional, organism-based
# [2] = system: MDA-MB-231; experiment: Induction of apoptosis in human MDA-MB-231 cells assessed as live cells at 1 uM after 48 hrs by annexin V-FITC/propidium iodide staining based flow cytometry (reference value: 98.1%); assay type: functional
# [3] = system: T47D; experiment: Induction of apoptosis in human T47D cells assessed as early apoptotic cells at 10 uM after 48 hrs by annexin V-FITC/propidium iodide staining based flow cytometry (reference value: 7.7%); assay type: functional
# [4] = MRT (0 to infinity) in Sprague-Dawley rat at 20 mg/kg, ip administered as single dose by HPLC analysis; assay type: ADME, organism-based; conditions: in vivo
# [5] = system: NCI-H460; experiment: Cell cycle arrest in human NCI-H460 cells assessed as decrease in S-phase at 625 nM after 24 hrs by propidium iodide staining based flow cytometry; assay type: functional
# In short: (§1)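 Cells were exposed for 24 h to a range of concentrations (625 nM, 2.5 and 10 µM), with DMSO vehicle as control. They were then stained with propidium iodide and analysed by flow cytometry to obtain the percentages of cells in G0/G1, S and G2 phases.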
# [6] = biological target: High affinity nerve growth factor receptor (Homo sapiens, UniProt P04629); experiment: Inhibition of recombinant human N-terminal His6-tagged TrkA (440-end residues) expressed in baculovirus infected sf21 cells
# [7] = system: A549; experiment: Inhibition of CDK4 protein expression in human A549 cells at 0.1 to 1 uM after 24 hrs by immunofluorescence assay; assay type: functional, cell-based
# In short: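 Cells treated 24 h with test compound or vehicle. For the CDK4 read-out the compound was used at 100 nM, and for acetyl-histone H3 at 1 µM. CDK4 and acetyl-histone H3 were then detected by immunofluorescence staining and compared with vehicle-treated cells.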
# [8] = system: NCI-H460; experiment: Induction of apoptosis in human NCI-H460 cells assessed as live cells at 5 uM after 48 hrs by annexin V-FITC/propidium iodide staining based flow cytometry (reference value: 97.3%); assay type: functional
# [9] = biological target: CDK9/cyclin T1 (Homo sapiens, UniProt P50750); experiment: Inhibition of recombinant human full length C-terminal 6His-tagged CDK9/Cyclin-T1 co-expressed in baculovirus infected sf21 cells using PDKtide substrate in presence of [gamma33P]ATP after 10 mins by scintillation counting method
# [10] = system: A549; experiment: Cell cycle arrest in human A549 cells assessed as accumulation at G0/G1 phase at 625 nM after 24 hrs by propidium iodide staining based flow cytometry; assay type: functional; in short: as §1
# [11] = system: T47D; experiment: Cell cycle arrest in human T47D cells assessed as accumulation at G2 phase at 2.5 to 10 uM after 24 hrs by propidium iodide staining based flow cytometry; assay type: functional; in short: as §1
# [12] = system: HepG2; experiment: Induction of apoptosis in human HepG2 cells assessed as early apoptotic cells at 10 uM after 48 hrs by annexin V-FITC/propidium iodide staining based flow cytometry (reference value: 0.3%); assay type: functional
# [13] = system: Hep 3B2; experiment: Induction of apoptosis in human Hep3B cells after 48 hrs by annexin V-FITC/propidium iodide staining based flow cytometry; assay type: functional, cell-based
# [14] = system: 4T1; experiment: Antitumor activity against mouse Fluc-labeled 4T1 cells implanted in Balb/c mouse assessed as tumor growth inhibition at 90 mg/kg, po administered daily via gavage for 18 days by bioluminescence assay relative to control; assay type: functional; conditions: 4T1, po, 432 h, read-out: TGI
# In short: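 Fluc-labelled 4T1 cells (lentiviral transduction) were implanted orthotopically into the mammary fat pads of female BALB/c mice aged 6–8 weeks. Treatment started once tumours averaged 100 mm3, given daily by oral gavage. Tumour burden was followed by bioluminescence imaging of Fluc reporter expression.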
# [15] = system: NCI-H460; experiment: Induction of apoptosis in human NCI-H460 cells assessed as early apoptotic cells at 1 uM after 48 hrs by annexin V-FITC/propidium iodide staining based flow cytometry (reference value: 0.11%); assay type: functional
# [16] = Apparent volume of distribution at steady state in Sprague-Dawley rat at 20 mg/kg, iv administered as single dose by HPLC analysis; assay type: ADME, organism-based; conditions: in vivo, read-out: Vdss(app)
# [17] = Aqueous solubility in water at 1 mg using methanesulfonic acid formulation sonicated for 24 hrs and incubated under unstirred condition for 24 hrs by HPLC method; assay type: physicochemical
# [18] = biological target: CDK4/CDK9 (Homo sapiens) (UniProt P11802+P50750); experiment: Inhibition of CDK4/CDK9 in human HepG2 cells assessed as reduction in Rb phosphorylation at Ser807/811 residues at 1 uM after 48 hrs by Western blot method; assay type: cell-based
# [19] = Oral bioavailability in Sprague-Dawley rat at 20 mg/kg administered as single dose by HPLC analysis; assay type: ADME, organism-based; conditions: in vivo
# [20] = system: T47D; experiment: Induction of apoptosis in human T47D cells assessed as necrotic cells at 1 uM after 48 hrs by annexin V-FITC/propidium iodide staining based flow cytometry (reference value: 0.8%); assay type: functional
# [21] = system: HepG2; experiment: Downregulation of CDK4 protein expression in human HepG2 cells after 48 hrs by Western blot method; assay type: functional, cell-based
# [22] = system: T47D; experiment: Induction of apoptosis in human T47D cells assessed as reduction in Bcl2 protein expression after 48 hrs by Western blot method; assay type: functional, cell-based
# In short: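 Cells were treated with or without test agent, alongside a control, for 48h. They were then lysed and analysed by Western blot for Bcl-2 protein and cleaved caspase 3.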
# [23] = system: NCI-H460; experiment: Induction of apoptosis in human NCI-H460 cells assessed as late apoptotic cells at 10 uM after 48 hrs by annexin V-FITC/propidium iodide staining based flow cytometry (reference value: 1.29%); assay type: functional
# [24] = biological target: Histone deacetylase 1 (Homo sapiens, UniProt Q13547); experiment: Inhibition of HDAC1 in human MDA-MB-231 cells assessed as increase in acetylated-histone H3 level at 1 to 5 uM after 48 hrs by Western blot method; assay type: cell-based
# [25] = system: Hep 3B2; experiment: Induction of apoptosis in human Hep3B cells assessed as necrotic cells at 5 uM after 48 hrs by annexin V-FITC/propidium iodide staining based flow cytometry (reference value: 4.97%); assay type: functional
# [26] = system: HepG2; experiment: Induction of apoptosis in human HepG2 cells assessed as early apoptotic cells at 1 uM after 48 hrs by annexin V-FITC/propidium iodide staining based flow cytometry (reference value: 0.3%); assay type: functional
# [27] = system: T47D; experiment: Induction of apoptosis in human T47D cells assessed as late apoptotic cells at 5 uM after 48 hrs by annexin V-FITC/propidium iodide staining based flow cytometry (reference value: 6.16%); assay type: functional
# [28] = system: A549; experiment: Induction of apoptosis in human A549 cells assessed as necrotic cells at 5 uM after 48 hrs by annexin V-FITC/propidium iodide staining based flow cytometry (reference value: […]%); assay type: functional
# [29] = system: Hep 3B2; experiment: Cytotoxicity against human Hep3B cells assessed as reduction in cell viability after 72 hrs by CCK8 assay
# [30] = system: Mus musculus; experiment: Downregulation of phosphorylated Rb level in tumor of Balb/c mouse implanted with mouse Fluc-labeled 4T1 cells at 90 to 130 mg/kg, po administered via gavage daily for 18 days by immunohistochemical analysis; assay type: functional, organism-based
# In short: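 4T1 cells were labeled with firefly luciferase by lentiviral transduction and implanted orthotopically into the mammary fat pads of 6−8-week-old female BALB/c mice. Dosing by oral gavage began once tumors averaged 100 mm3, at 90 and 130 mg/kg. p-Rb in tumors was assessed by immunohistochemistry.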
# Chain of CDK9/cyclin T1 (O60563 whole entry): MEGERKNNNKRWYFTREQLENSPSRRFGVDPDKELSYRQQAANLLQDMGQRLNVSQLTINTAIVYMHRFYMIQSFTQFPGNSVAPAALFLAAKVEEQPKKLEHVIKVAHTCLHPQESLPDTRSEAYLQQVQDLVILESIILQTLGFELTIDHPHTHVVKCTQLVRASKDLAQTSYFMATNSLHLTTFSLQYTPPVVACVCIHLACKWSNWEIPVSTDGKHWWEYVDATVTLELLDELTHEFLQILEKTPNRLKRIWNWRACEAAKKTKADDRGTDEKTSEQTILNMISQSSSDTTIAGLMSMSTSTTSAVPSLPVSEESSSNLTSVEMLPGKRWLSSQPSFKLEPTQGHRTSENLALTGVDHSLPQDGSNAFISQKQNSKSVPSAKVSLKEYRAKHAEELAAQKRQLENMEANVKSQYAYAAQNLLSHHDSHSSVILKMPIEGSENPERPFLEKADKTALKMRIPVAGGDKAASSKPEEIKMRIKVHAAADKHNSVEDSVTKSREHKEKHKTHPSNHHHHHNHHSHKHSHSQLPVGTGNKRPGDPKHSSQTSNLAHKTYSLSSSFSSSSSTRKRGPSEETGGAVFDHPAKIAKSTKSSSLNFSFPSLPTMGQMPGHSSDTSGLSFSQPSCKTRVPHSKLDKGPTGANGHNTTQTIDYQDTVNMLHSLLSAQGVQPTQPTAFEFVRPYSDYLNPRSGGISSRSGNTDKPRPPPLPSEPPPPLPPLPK
# Chain of CDK9/cyclin T1 (P50750 whole entry): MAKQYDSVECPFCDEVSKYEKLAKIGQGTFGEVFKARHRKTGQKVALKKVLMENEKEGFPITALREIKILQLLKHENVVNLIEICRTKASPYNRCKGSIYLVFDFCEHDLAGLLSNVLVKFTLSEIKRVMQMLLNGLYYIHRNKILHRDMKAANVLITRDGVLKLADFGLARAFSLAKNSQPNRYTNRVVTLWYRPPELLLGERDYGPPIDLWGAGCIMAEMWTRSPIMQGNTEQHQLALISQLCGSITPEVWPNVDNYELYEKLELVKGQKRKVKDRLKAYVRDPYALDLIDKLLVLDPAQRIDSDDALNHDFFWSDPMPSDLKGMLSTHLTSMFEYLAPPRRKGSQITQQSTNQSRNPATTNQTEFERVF
# Chain of CDK4/CDK9 (Homo sapiens) (P11802 whole entry, looked up): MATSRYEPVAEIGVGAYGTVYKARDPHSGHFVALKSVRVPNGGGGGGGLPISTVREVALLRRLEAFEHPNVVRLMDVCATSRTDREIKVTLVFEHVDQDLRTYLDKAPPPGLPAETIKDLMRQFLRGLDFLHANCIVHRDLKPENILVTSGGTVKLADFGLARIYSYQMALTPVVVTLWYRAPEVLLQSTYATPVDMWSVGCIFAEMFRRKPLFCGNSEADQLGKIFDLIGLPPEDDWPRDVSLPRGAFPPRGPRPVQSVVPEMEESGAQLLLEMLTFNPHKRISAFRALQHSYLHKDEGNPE
# Chain of CDK4/CDK9 (Homo sapiens) (P50750 whole entry, looked up): as the sequence (P50750 whole entry) above
# Chain of High affinity nerve growth factor receptor (P04629 whole entry): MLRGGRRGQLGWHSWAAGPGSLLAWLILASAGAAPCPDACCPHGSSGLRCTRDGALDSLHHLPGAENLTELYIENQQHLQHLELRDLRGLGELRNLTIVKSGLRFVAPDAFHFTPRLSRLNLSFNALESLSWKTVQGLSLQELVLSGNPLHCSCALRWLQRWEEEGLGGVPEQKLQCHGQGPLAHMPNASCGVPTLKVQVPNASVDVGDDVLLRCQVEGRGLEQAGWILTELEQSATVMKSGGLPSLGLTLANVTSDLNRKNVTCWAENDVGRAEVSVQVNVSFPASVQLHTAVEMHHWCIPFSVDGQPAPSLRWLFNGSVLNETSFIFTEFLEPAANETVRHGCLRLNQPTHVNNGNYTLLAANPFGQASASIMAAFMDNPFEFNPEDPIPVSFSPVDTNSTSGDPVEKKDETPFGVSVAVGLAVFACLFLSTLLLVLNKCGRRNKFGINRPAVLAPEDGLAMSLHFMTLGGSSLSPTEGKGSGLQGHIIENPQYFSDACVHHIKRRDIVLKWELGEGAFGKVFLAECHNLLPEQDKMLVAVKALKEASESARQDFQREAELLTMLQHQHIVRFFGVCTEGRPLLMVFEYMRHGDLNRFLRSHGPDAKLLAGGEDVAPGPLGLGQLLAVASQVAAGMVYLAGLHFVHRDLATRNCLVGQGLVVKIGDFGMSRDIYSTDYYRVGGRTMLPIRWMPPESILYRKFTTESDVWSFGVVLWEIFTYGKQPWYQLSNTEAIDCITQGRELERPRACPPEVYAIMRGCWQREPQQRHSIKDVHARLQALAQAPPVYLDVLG
# Chain of Histone deacetylase 1 (Q13547 whole entry): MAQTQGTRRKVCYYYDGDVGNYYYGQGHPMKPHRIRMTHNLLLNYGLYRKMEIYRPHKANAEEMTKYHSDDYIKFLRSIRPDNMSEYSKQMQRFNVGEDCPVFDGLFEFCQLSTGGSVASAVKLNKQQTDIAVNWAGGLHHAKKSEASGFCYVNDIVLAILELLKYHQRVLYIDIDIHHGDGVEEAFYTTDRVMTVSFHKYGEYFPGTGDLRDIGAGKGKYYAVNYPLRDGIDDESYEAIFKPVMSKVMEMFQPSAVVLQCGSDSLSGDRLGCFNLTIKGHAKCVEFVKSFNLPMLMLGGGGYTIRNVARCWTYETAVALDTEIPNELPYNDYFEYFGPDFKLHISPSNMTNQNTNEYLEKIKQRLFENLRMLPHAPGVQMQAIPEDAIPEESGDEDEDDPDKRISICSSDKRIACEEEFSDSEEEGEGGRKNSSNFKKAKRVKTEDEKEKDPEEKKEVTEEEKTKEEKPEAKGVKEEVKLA
structure (smiles),measurement,setting,value
CN(C)C(=O)c1cc2cnc(Nc3ccc(NC(=O)CCCCCCC(=O)NO)cc3)nc2n1C1CCCC1,Activity,[1],Active
same,Activity,[2],95.6%
same,Activity,[3],37.1%
same,MRT inf,[4],13.8 h
same,Activity,[5],Active
same,IC50,[6],31 nM
same,inhibition,[7],Active
same,Activity,[8],88.9%
same,IC50,[9],9 nM
same,Activity,[10],Active
same,Activity,[11],Active
same,Activity,[12],9.32%
same,Activity,[13],Dose-dependent effect
same,inhibition in vivo at 90 mg/kg,[14],70.3%
same,Activity,[15],0.28%
same,Vd,[16],49 L/kg
same,solubility at 24 h,[17],526 µg/mL
same,inhibition,[18],Active
same,bioavailability,[19],18.4%
same,Activity,[20],6.7%
same,Activity,[21],Dose-dependent effect
same,Activity,[22],Active
same,Activity,[23],10.9%
same,inhibition,[24],Active
same,Activity,[25],2.08%
same,Activity,[26],2.6%
same,Activity,[27],8.44%
same,Activity,[28],4.16%
same,IC50,[29],1240 nM
same,Activity,[30],Active
